In ChEMBL document CHEMBL4842314, “Synthesis and SAR evaluation of coumarin derivatives as potent cannabinoid receptor agonists” (Eur J Med Chem, 2021):

What was measured:
Cannabinoid receptor 1 [1] = molecular target: T1, Cannabinoid receptor 1 (Homo sapiens, UniProt P21554); experiment: Displacement of [3H]-CP55940 from human recombinant CB1 receptor expressed in CHO-K1 cell membrane measured after 3 hrs by scintillation spectrometry; assay type: cell membranes
Cannabinoid receptor 2 [2] = molecular target: T2, Cannabinoid receptor 2 (Homo sapiens, UniProt P34972); experiment: Displacement of [3H]-CP55940 from human recombinant CB2 receptor expressed in CHO-K1 cell membrane measured after 3 hrs by scintillation spectrometry; assay type: cell membranes; details: read-out: Ki
T2 sequence (P34972 whole entry): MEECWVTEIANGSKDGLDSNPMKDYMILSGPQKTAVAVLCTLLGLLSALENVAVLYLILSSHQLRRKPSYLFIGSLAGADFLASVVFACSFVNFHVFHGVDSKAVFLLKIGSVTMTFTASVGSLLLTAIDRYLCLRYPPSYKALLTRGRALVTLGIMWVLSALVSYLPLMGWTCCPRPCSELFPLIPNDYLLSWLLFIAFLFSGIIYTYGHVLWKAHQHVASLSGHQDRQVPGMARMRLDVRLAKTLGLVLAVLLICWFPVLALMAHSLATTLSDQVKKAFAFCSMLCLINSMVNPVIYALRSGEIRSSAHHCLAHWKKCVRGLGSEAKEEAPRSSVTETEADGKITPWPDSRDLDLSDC

Cannabinoid receptor 1 [3] = molecular target: T1, Cannabinoid receptor 1; experiment: Displacement of [3H]-CP55940 from human recombinant CB1 receptor expressed in CHO-K1 cell membrane at 1 uM measured after 3 hrs by scintillation spectrometry; assay type: cell membranes
Cannabinoid receptor 2 [4] = molecular target: T2, Cannabinoid receptor 2; experiment: Displacement of [3H]-CP55940 from human recombinant CB2 receptor expressed in CHO-K1 cell membrane at 1 uM measured after 3 hrs by scintillation spectrometry; assay type: cell membranes; details: filed as agonist
Cannabinoid receptor 2 [5] = molecular target: T2, Cannabinoid receptor 2; experiment: Agonist activity at human recombinant CB2 receptor expressed in CHO-K1 cell membrane assessed as increase in GTPgammaS binding at 1 uM pretreated for 30 mins followed by [35S]GTPgammaS addition for 90 mins by [35S]GTP-gammaS binding assay relative to CP55940; assay type: functional, cell membranes; details: time 120.0 min
Procedure, shortened: (§1)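 Membranes (5 μg) from PathHunter CHOK1 cells stably expressing hCB1 or hCB2 pre-incubated 30 min at room temperature with test ligand at 1 μM final, 1 μM GDP and 5 μg saponin in Tris-HCl pH 7.4, MgCl2, NaCl, EDTA, BSA, DTT. [35S]GTPγS (0.3 nM final) was then added for 90 min at 25 °C. Filtration on GF/B. Emax given relative to CP55,940 (100%), two experiments in duplicate.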

Cannabinoid receptor 2 [6] = molecular target: T2, Cannabinoid receptor 2; experiment: Agonist activity at human recombinant CB2 receptor expressed in CHO-K1 cell membrane assessed as increase in GTPgammaS binding pretreated for 30 mins followed by [35S]GTPgammaS addition for 90 mins by [35S]GTP-gammaS binding assay; assay type: functional, cell membranes
Procedure, shortened: (§2)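 Concentration-response [35S]GTPγS binding on 5 μg hCB1 or hCB2 CHOK1 membranes. Ligand, 1 μM GDP and saponin pre-incubated 30 min at room temperature, then 0.3 nM [35S]GTPγS added for 90 min at 25 °C. Filtration read-out. Three experiments in duplicate.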

Cannabinoid receptor 1 [7] = molecular target: T1, Cannabinoid receptor 1; experiment: Agonist activity at human recombinant CB1 receptor expressed in CHO-K1 cell membrane assessed as increase in GTPgammaS binding at 1 uM pretreated for 30 mins followed by [35S]GTPgammaS addition for 90 mins by [35S]GTP-gammaS binding assay relative to CP55940; assay type: functional, cell membranes; details: time 120.0 min; procedure, shortened: as §1
Cannabinoid receptor 1 [8] = molecular target: T1, Cannabinoid receptor 1; experiment: Agonist activity at human recombinant CB1 receptor expressed in CHO-K1 cell membrane assessed as increase in GTPgammaS binding pretreated for 30 mins followed by [35S]GTPgammaS addition for 90 mins by [35S]GTP-gammaS binding assay; assay type: functional, cell membranes; procedure, shortened: as §2
Homo sapiens = organism: Homo sapiens; experiment: Selectivity ratio of Ki for human recombinant CB2 receptor expressed in CHO-K1 cell membrane to Ki for human recombinant CB1 receptor expressed in CHO-K1 cell membrane; assay type: cell-based

T1 sequence (P21554 whole entry): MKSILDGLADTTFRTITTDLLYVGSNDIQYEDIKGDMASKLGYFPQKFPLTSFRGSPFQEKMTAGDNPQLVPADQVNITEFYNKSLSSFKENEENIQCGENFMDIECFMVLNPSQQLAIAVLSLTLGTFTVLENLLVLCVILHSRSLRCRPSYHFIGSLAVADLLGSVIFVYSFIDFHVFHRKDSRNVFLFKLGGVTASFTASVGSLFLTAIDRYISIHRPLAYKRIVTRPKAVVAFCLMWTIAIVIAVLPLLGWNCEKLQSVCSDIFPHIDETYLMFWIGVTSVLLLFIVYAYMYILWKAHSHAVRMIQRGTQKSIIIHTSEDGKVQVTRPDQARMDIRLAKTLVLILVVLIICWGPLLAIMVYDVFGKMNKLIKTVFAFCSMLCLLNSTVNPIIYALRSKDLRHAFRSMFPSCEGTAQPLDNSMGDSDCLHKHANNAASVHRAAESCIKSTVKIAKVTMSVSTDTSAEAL

SMILES: CCCCc1cc2c(O)cc(C3(CCCC)CCCC3)cc2oc1=O
- Ki (Cannabinoid receptor 1 [1]; read-out: pKi (converted)): 1000 nM
- Ki (Cannabinoid receptor 2 [2]): 13.7 nM
- inhibition (Cannabinoid receptor 1 [3]; filed as agonist): 50%
- inhibition (Cannabinoid receptor 2 [4]): > 50%
- Emax (Cannabinoid receptor 2 [5]; filed as agonist): 85%
- EC50 (Cannabinoid receptor 2 [6]): 18 nM

SMILES: CCCCCc1cc(OC)c2cc(Cc3ccccn3)c(=O)oc2c1
- Ki (Cannabinoid receptor 1 [1]; read-out: Ki): 70.3 nM
- Ki (Cannabinoid receptor 2 [2]): 82.4 nM
- inhibition (Cannabinoid receptor 1 [3]; filed as agonist): > 50%
- inhibition (Cannabinoid receptor 2 [4]): > 50%
- Emax (Cannabinoid receptor 1 [7]; filed as agonist): 46%
- Emax (Cannabinoid receptor 2 [5]): 34%
- EC50 (Cannabinoid receptor 1 [8]): 1010 nM
- EC50 (Cannabinoid receptor 2 [6]): 188 nM

SMILES: CCCCCc1cc(OC)c2cc(Cc3cccnc3)c(=O)oc2c1
- Ki (Cannabinoid receptor 1 [1]; read-out: Ki): 171 nM
- Ki (Cannabinoid receptor 2 [2]): 56.5 nM
- inhibition (Cannabinoid receptor 1 [3]; filed as agonist): > 50%
- inhibition (Cannabinoid receptor 2 [4]): > 50%
- Emax (Cannabinoid receptor 1 [7]; filed as agonist): 40%
- Emax (Cannabinoid receptor 2 [5]; filed as agonist): 40%

SMILES: CCCCc1cc2c(O)cc(C3(CCCC)CCCCC3)cc2oc1=O
- Ki (Cannabinoid receptor 1 [1]; read-out: pKi (converted)): > 1000 nM
- Ki (Cannabinoid receptor 2 [2]): 12.5 nM
- inhibition (Cannabinoid receptor 1 [3]; filed as agonist): 48%
- inhibition (Cannabinoid receptor 2 [4]): > 50%
- Emax (Cannabinoid receptor 2 [5]; filed as agonist): 65%
- Ratio Ki (Homo sapiens): 79

SMILES: CCCCC1(c2cc(O)c3cc(CCC)c(=O)oc3c2)CCCCC1
- Ki (Cannabinoid receptor 1 [1]; read-out: Ki): 159 nM
- Ki (Cannabinoid receptor 2 [2]): 6.5 nM
- inhibition (Cannabinoid receptor 1 [3]; filed as agonist): > 50%
- inhibition (Cannabinoid receptor 2 [4]): > 50%
- Emax (Cannabinoid receptor 1 [7]): 23%
- Emax (Cannabinoid receptor 2 [5]; filed as agonist): 62%
- EC50 (Cannabinoid receptor 1 [8]): 1120 nM
- EC50 (Cannabinoid receptor 2 [6]): 4.51 nM

SMILES: CCCCC1(c2cc(O)c3cc(Cc4ccccn4)c(=O)oc3c2)CCCCC1
- Ki (Cannabinoid receptor 1 [1]; read-out: pKi (converted)): > 1000 nM
- Ki (Cannabinoid receptor 2 [2]): 71.9 nM
- inhibition (Cannabinoid receptor 1 [3]): -7%
- inhibition (Cannabinoid receptor 2 [4]): > 50%
- Emax (Cannabinoid receptor 2 [5]; filed as agonist): 68%
- EC50 (Cannabinoid receptor 2 [6]): 42 nM

SMILES: CCCCC1(c2cc(O)c3cc(Cc4cccnc4)c(=O)oc3c2)CCCC1
- Ki (Cannabinoid receptor 1 [1]; read-out: pKi (converted)): > 1000 nM
- Ki (Cannabinoid receptor 2 [2]): 310 nM
- inhibition (Cannabinoid receptor 1 [3]): 19%
- inhibition (Cannabinoid receptor 2 [4]): > 50%
- Emax (Cannabinoid receptor 2 [5]; filed as agonist): 82%
